Results on 6 molecules are retold here after ChEMBL document CHEMBL5390224, “Design, synthesis, and biological evaluation of a novel series of 1,2,4-oxadiazole inhibitors of SLACK potassium channels: Identification of in vitro tool VU0935685” (Bioorg Med Chem, 2023).

Each structure is given as a SMILES string. Active and inactive are the calls of the source. The calls are words filed in the database; no cut-off is given here. Some results are limits rather than exact numbers.

In general, IC50 refers to the concentration at which inhibition is half-maximal. High values mean lower potency, low ones higher potency. Usually EC50 stands for the concentration giving half of the maximal effect. A higher EC50 goes with lower potency in that assay.

A short description of data set [1]: Metabolic stability in mouse liver microsomes assessed as compound remaining measured after 10 min in presence of NADPH. The class given is ADME, Microsome. The procedure, abridged:
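Mouse liver microsomes (0.5 mg/mL) with compound (5 μM) preincubated 5 min at 37 °C in 100 mM potassium phosphate, pH 7.4. Reaction started with NADPH (1 mM) plus MgCl2 (3 mM). Samples at 0 and 10 min quenched in cold acetonitrile with internal standard; percent remaining by LC/MS/MS.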
Background: Microsomes from liver hold many membrane-bound enzymes, among them those of drug oxidation.

Data set [2] has as its target T1, Potassium channel subfamily T member 2 (Homo sapiens) (UniProt Q6UVM3).
T1 sequence (whole entry): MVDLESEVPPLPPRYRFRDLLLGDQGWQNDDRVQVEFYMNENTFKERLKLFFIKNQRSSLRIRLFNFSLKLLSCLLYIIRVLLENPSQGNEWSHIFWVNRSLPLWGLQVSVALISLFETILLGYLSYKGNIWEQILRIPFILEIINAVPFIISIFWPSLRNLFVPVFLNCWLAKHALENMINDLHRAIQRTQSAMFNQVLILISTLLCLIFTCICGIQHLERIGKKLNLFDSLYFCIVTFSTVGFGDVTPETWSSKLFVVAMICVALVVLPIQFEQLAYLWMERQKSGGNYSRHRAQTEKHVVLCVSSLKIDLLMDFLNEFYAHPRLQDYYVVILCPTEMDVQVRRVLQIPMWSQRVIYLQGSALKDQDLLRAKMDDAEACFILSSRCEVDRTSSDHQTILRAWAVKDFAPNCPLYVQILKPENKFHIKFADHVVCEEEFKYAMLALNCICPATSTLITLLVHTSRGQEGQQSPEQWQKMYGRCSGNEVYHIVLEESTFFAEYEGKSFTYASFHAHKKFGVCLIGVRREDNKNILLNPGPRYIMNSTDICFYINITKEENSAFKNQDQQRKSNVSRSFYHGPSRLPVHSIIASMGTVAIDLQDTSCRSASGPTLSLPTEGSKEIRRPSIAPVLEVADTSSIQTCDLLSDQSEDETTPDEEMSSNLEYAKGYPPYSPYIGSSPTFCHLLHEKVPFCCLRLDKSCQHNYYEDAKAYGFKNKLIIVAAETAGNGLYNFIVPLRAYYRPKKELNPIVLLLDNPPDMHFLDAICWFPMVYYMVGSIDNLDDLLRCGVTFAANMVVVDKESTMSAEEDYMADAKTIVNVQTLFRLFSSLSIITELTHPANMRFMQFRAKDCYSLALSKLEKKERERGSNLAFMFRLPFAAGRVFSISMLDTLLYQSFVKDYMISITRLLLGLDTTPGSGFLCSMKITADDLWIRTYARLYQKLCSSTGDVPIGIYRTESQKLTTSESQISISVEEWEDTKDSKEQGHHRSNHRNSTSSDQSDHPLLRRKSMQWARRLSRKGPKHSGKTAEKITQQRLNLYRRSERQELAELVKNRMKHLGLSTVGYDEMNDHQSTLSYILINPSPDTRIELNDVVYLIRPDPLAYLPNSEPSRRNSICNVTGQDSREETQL
The experiment in a line: Inhibition of SLICK (unknown origin) expressed in HEK293 cells assessed as efficacy at 30 uM by thallium flux assay relative to control. Format: cell-based.

The nature of data set [3]: Apparent permeability in MDCK-MDR1 cells by bidirectional permeability assay. Format: ADME, cell-based, Canis lupus familiaris. The settings on record: dog.
Data set [4] has as its target T2, Potassium channel subfamily T member 2 (Homo sapiens, UniProt Q6UVM3).
T2 sequence (Q6UVM3 whole entry): T1 sequence (whole entry)
The experiment in a line: Inhibition of SLICK (unknown origin) expressed in HEK293 cells by thallium flux assay. Format: cell-based.

Data set [5] can be described thus: Plasma protein binding in mouse assessed as unbound fraction by equilibrium dialysis method. The class given is ADME, cell-free. The essentials:
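Equilibrium dialysis, 12–14 K MWCO cellulose membrane: plasma spiked to 5 μM final versus 25 mM phosphate buffer pH 7.4, 6 h at 37 °C, shaking 200 rpm. Both sides matrix-matched, acetonitrile extraction with internal standard, LC/MS/MS quantitation. Triplicate.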

Data set [6] is described as follows: Inhibition of wild-type human SLACK expressed in CHO cells by whole cell voltage clamp electrophysiology assay. The class given is cell-based. The settings on record: Cricetulus griseus. The procedure, abridged: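 Automated whole-cell patch clamp at room temperature. External (mM): NaCl 105, KCl 4, MgCl2 1, CaCl2 5, HEPES 10, NMDG-Cl 40, pH 7.4. Internal: NaCl 70, KF 70, KCl 10, EGTA 5, HEPES 5, pH 7.2. Concentrations 0.125–30 μM in half-log steps, ≥3 cells per series.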

Data set [7] can be described thus: Efflux ratio of permeability in MDCK-MDR1 cells assessed as P-glycoprotein mediated efflux. The settings on record: dog. Format: ADME, cell-based, Canis lupus familiaris.
Data set [8] deals with HEK293. Put plainly: Inhibition of human SLACK A934T mutant expressed in HEK293 cells assessed as efficacy at 30 uM by thallium flux assay relative to control. Format: cell-based. The essentials: (§1)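 Stable monoclonal HEK293 lines (WT or A934T SLACK) plated 20,000 cells/well; loaded 1 h at room temperature with Thallo-AM dye, 1.25 mM probenecid, masking dye, 0.3% Pluronic F-127 in buffer with 2.7 mM RbCl, pH 7.3. Compound preincubated 120 s, then Tl2SO4 stimulus (2.5 mM); fluorescence read 120 s. Concentration–response 1.5 nM–30 μM in half-log steps, ≥3 replicate wells.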

In data set [9] the test system is HEK293. Put plainly: Inhibition of wild-type human SLACK expressed in HEK293 cells assessed as efficacy at 30 uM by thallium flux assay relative to control. Format: cell-based. The procedure, abridged: as §1
In another data set the test system is CHO. Put plainly: Inhibition of wild-type human SLACK expressed in CHO cells assessed as efficacy at 30 uM by whole cell voltage clamp electrophysiology assay. The settings on record: Cricetulus griseus. The class given is cell-based.
A short description of data set [10]: Inhibition of human SLACK A934T mutant expressed in HEK293 cells by thallium flux assay. Format: cell-based. The essentials:
as §1

In data set [11] the target is Calcium-activated potassium channel subunit alpha-1 (Homo sapiens) (UniProt Q12791). Put plainly: Inhibition of Maxi-K (unknown origin) expressed in HEK293 cells assessed as efficacy at 30 uM by thallium flux assay relative to control. The class given is cell-based.
Calcium-activated potassium channel subunit alpha-1 (Homo sapiens), sequence (Q12791 whole entry): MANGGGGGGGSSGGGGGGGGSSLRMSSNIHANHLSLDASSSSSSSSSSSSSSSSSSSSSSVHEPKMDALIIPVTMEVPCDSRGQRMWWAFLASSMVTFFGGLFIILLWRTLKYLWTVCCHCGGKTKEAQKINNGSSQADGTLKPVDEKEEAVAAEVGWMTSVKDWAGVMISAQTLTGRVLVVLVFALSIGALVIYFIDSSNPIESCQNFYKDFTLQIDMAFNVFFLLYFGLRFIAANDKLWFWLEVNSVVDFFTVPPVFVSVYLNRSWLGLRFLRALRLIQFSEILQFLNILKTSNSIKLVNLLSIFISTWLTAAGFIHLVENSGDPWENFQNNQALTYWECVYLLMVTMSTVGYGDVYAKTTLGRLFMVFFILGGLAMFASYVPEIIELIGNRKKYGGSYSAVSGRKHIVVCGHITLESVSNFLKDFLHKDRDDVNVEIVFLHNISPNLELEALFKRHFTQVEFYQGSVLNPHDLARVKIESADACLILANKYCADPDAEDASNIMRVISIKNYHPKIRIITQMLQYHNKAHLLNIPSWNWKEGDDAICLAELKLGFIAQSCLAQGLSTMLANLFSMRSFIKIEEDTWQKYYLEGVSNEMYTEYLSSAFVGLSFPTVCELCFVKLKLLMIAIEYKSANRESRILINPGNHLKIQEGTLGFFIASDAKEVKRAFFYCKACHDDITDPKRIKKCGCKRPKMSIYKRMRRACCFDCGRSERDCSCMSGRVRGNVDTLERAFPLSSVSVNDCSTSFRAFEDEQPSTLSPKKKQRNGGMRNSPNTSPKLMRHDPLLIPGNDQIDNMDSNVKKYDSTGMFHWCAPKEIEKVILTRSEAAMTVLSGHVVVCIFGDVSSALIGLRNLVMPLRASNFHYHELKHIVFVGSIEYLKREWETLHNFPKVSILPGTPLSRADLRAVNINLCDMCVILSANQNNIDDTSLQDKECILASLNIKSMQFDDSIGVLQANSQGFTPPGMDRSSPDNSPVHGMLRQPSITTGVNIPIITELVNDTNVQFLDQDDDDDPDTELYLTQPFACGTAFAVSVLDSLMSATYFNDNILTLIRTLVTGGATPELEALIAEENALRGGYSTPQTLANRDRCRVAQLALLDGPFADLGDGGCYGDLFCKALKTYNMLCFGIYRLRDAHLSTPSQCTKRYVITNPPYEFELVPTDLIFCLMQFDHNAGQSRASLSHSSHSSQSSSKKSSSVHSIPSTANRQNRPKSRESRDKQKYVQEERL
Data set [12] shares this target. Put plainly: Inhibition of Maxi-K (unknown origin) expressed in HEK293 cells by thallium flux assay. Format: cell-based.
In data set [13] the test system is HEK293. The experiment in a line: Activation of wild-type human SLACK expressed in HEK293 cells assessed as efficacy at 30 uM by thallium flux assay relative to control. Format: cell-based.
Data set [14] can be described thus: Activation of wild-type human SLACK expressed in HEK293 cells by thallium flux assay. Format: cell-based. The procedure, abridged: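 Stable monoclonal HEK293 line with WT SLACK, dye-loaded 1 h at room temperature (Thallo-AM, probenecid, masking dye, Pluronic), pH 7.3 buffer. Compound added 120 s before Tl2SO4 stimulus (2.5 mM), kinetic fluorescence imaging 120 s. Concentrations 1.5 nM–30 μM, half-log steps, ≥3 replicate wells per series.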

The target in data set [15] is Voltage-gated inwardly rectifying potassium channel KCNH2 (Homo sapiens, UniProt Q12809). The experiment in a line: Inhibition of human ERG expressed in HEK293 cells at 10 uM by thallium flux assay. The class given is toxicity, cell-based. The settings on record: hek293, 10 µM.
Voltage-gated inwardly rectifying potassium channel KCNH2, sequence (Q12809 whole entry): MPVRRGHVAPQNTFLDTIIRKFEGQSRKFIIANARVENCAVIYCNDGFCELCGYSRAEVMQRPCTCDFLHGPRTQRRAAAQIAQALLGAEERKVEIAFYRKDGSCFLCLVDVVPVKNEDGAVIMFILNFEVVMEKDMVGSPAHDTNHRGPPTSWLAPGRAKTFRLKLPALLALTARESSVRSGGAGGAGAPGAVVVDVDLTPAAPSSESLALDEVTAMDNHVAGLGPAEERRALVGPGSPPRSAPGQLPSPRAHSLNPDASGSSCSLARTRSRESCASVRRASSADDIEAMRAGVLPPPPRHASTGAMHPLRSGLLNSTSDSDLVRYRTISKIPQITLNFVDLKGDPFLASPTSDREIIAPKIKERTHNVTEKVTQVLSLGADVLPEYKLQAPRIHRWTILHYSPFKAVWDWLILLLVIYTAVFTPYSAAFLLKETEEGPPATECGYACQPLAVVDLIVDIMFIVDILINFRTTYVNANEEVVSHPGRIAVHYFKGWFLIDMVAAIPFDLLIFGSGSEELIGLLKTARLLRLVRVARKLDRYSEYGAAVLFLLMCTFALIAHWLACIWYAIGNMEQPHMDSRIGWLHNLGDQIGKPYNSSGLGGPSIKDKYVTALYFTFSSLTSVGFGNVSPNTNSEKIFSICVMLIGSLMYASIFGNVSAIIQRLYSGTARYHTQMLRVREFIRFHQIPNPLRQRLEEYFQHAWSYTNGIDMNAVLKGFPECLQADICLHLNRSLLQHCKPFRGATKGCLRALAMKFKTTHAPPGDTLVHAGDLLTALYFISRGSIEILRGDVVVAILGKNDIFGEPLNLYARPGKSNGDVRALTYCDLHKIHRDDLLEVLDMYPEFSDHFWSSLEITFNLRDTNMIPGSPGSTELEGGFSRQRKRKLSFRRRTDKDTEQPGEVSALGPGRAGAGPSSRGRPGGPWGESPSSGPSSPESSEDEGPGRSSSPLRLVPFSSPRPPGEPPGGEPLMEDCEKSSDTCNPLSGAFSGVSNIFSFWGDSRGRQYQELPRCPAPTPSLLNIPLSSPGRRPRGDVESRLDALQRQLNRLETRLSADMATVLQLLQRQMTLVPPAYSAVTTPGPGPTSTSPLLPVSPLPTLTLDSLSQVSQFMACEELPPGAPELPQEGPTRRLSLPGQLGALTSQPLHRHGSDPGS

For `CCOc1ccccc1S(=O)(=O)N1CC(c2nc(-c3ccsc3)no2)C1`, the Activity in data set [1] is under 10%. The Efficacy was determined as 55% in data set [2], 72% in the data set on HEK293 [8], 102% with HEK293 [9] and 100% in the data set on CHO. In data set [3], the Papp is recorded as 31.1 10^-6 cm/s. The IC50 in data set [4] is over 10 µM; in [6], 0.64 µM; in data set [10] it was 0.82 µM. The Fu in data set [5] came out at 0.022. Besides, the Ratio in data set [7] is 0.65. Also, the Efficacy result in [11] was “inactive”. In addition, the inhibition result in data set [12] was “inactive”.

`COc1ccccc1S(=O)(=O)N1CC(c2nc(-c3ccsc3)no2)C1`: in the data set with HEK293 [13], the Efficacy is 29%. Moreover, the EC50 in data set [14] was 8.1 µM.

Turning to `CCOc1ccccc1S(=O)(=O)N1CC(c2nc(-c3ccc(OC)cc3)no2)C1`, the Efficacy in the data set on HEK293 [13] is 21%. The molecule also came in with an EC50 in data set [14] of 7.1 µM.

Regarding `COc1ccc(S(=O)(=O)N2CC(c3nc(-c4ccsc4)no3)C2)cc1`, in the data set on HEK293 [13] (filed as activator), the Efficacy came out at 51%. The molecule further showed an EC50 in data set [14] of 3.2 µM.

In the case of `Cc1ccc2cccc(S(=O)(=O)N3CC(c4nc(-c5ccc(F)cc5)no4)C3)c2n1`, the Activity in [1] is 26%. In addition, the Efficacy in [2] was 76%; with HEK293 [8], 72%; in the data set with HEK293 [9], 99%; in the data set with CHO it was 100%. The results for the IC50 in data set [4], in data set [6] and in [10] were over 10 µM, 0.32 µM and 0.67 µM, respectively. For the same molecule, in data set [5], the Fu is recorded as under 0.01. Moreover, the Efficacy result in data set [11] is “inactive”. Also, the inhibition entry in data set [12] is “inactive”. For the same molecule, the “inhibition (INH)” value in data set [15] is listed as “Not Active”.

As to `Cc1ccccc1S(=O)(=O)N1CC(c2nc(-c3ccsc3)no2)C1`, the Efficacy with HEK293 [13] (filed as activator) came out at 44%. This molecule displayed an EC50 in data set [14] of 6.1 µM.
